These results are taken from ChEMBL document CHEMBL2034851, “Synthesis and antiviral evaluation of C5-substituted-(1,3-diyne)-2'-deoxyuridines” (Eur J Med Chem, 2012).

In series [1] the test system is Human alphaherpesvirus 3. Briefly: Antiviral activity against thymidine kinase-positive Varicella-zoster virus OKA infected in HEL cells assessed as reduction in virus-induced cytopathicity. Particulars: Human alphaherpesvirus 3, strain Oka vaccine. The series is classed as functional, cell-based. In a few lines: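 Confluent HEL cell monolayers in 96-well plates were inoculated with 100 CCID50 or 20 PFU of virus and left 1–2 h for adsorption. Residual virus was removed and cells were incubated with serial compound dilutions. Read-out was taken once cytopathicity was complete in untreated infected controls.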

Series [2] relates to Human alphaherpesvirus 3. Briefly: Antiviral activity against thymidine kinase-deficient Varicella-zoster virus 07/1 infected in HEL cells assessed as reduction in virus-induced cytopathicity. Format: functional, organism-based. The following applies: Human alphaherpesvirus 3, 07/1, HEL. An outline of the steps:
(§1)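 Confluent HEL cell monolayers in 96-well plates were inoculated with 100 CCID50 or 20 PFU of virus and left 1–2 h for adsorption. Residual virus was removed and cells were incubated with serial compound dilutions. Read-out was taken once cytopathicity was complete in untreated infected controls. EC50 is the concentration giving 50% reduction of virus-induced cytopathicity or plaque formation.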

Series [3] has as its system Human betaherpesvirus 5. The series is described as follows: Antiviral activity against Human cytomegalovirus AD169 infected in HEL cells assessed as reduction in virus-induced cytopathicity. Particulars: Human betaherpesvirus 5, AD169, HEL. Format: functional, organism-based. An outline of the steps:
(§2)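 Confluent HEL cell monolayers in microtiter plates were inoculated with 100 CCID50 of virus or 20 PFU. After 1–2 h adsorption, residual virus was removed. Cultures were then incubated with graded compound concentrations. Cytopathicity was read once it was complete in untreated infected controls. EC50 is the concentration giving 50% reduction of virus-induced cytopathicity or plaque formation.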

The subject of series [4] is Human betaherpesvirus 5. The series is described as follows: Antiviral activity against Human cytomegalovirus Davis infected in HEL cells assessed as reduction in virus-induced cytopathicity. Particulars: Human betaherpesvirus 5, Davis. Format: functional, organism-based. An outline of the steps: as §2
A general note: Damage to the host cells serves as the signal in cytopathic effect assays.

Series [5] in a line: Cytotoxicity against human HEL cells assessed as change in cell morphology by microscopic analysis. The series is classed as cell-based. In a few lines: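 MCC is the compound concentration producing a microscopically visible change in cell morphology, scored on the cell cultures used for the antiviral tests.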
Series [6] can be described thus: Cytostatic against human HEL cells assessed as reduction in cell growth after 3 days by coulter counter. The series is classed as cell-based. An outline of the steps: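 HEL cells were seeded at 5 × 10³ cells/well and grown for 24 h. Medium with varying compound concentrations was then added and plates were incubated 3 days at 37 °C. Cells were counted with a Coulter counter. CC50 is the concentration reducing cell proliferation by 50% versus untreated controls.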

Series [7] in a line: Lipophilicity, log P of the compound. Format: physicochemical. Particulars: octanol/water.
Series [8] concerns Human alphaherpesvirus 3. The series is described as follows: Antiviral activity against thymidine kinase-positive Varicella-zoster virus YS infected in HEL cells assessed as reduction in virus-induced cytopathicity. Format: functional, organism-based. The following applies: Human alphaherpesvirus 3, YS. An outline of the steps:
as §1

Series [9] concerns Human alphaherpesvirus 1. Briefly: Antiviral activity against Herpes simplex virus 1 KOS infected in HEL cells assessed as reduction in viral plaque formation. The series is classed as functional, organism-based. The following applies: Human alphaherpesvirus 1, KOS. In a few lines: as §2
The subject of a further series is Human alphaherpesvirus 2. The series is described as follows: Antiviral activity against Herpes simplex virus 2 G infected in HEL cells assessed as reduction in viral plaque formation. Particulars: Human alphaherpesvirus 2, strain G. Format: functional, organism-based. In a few lines: as §2
The test system of series [10] is Human alphaherpesvirus 1. The series is described as follows: Antiviral activity against thymidine kinase-deficient Herpes simplex virus 1 infected in HEL cells assessed as reduction in viral plaque formation. Format: functional, organism-based. The following applies: Human alphaherpesvirus 1, HEL. In a few lines: as §2
Another series concerns Vaccinia virus. The series is described as follows: Antiviral activity against Vaccinia virus infected in HEL cells assessed as reduction in viral plaque formation. Format: functional, organism-based. Particulars: Orthopoxvirus vaccinia. In a few lines:
as §1

For orientation: pEC50 means the negative decadic logarithm of the EC50, by convention in mol/L. As a reminder, the CC50 is the concentration at which the toxic effect on the cells reaches its halfway point. In general, logP refers to a log measure of how a compound divides between an organic and an aqueous phase. High values mean higher lipophilicity, low ones lower lipophilicity.

pEC50: −log10 of the molar value. Some results are limits rather than exact numbers.

For the molecule `O=c1[nH]c(=O)n([C@H]2C[C@H](O)[C@@H](CO)O2)cc1C#CC#Cc1ccc([N+](=O)[O-])cc1`, the pEC50 with Human alphaherpesvirus 3 [1], in the series on Human alphaherpesvirus 3 [2], in the series on Human betaherpesvirus 5 [3] and in the series on Human betaherpesvirus 5 [4] was less than 4.70 throughout. Also, the MCC in series [5] came to 100 µM. Besides, the CC50 at 72 h in [6] amounted to 89 µM. The molecule also registered a lipophilicity (logP) in series [7] of 0.9.
Regarding `Nc1ccn(C[C@@H](CO)OCP(=O)(O)O)c(=O)n1` [CIDOFOVIR], in the series with Human betaherpesvirus 5 [4], the pEC50 was 5.96. Also, the MCC in series [5] was greater than 350 µM. For the same molecule, the cytotoxic concentration (CC50) at 72 h in [6] amounted to 64 µM.
Take `Nc1ccc(C#CC#Cc2cn([C@H]3C[C@H](O)[C@@H](CO)O3)c(=O)[nH]c2=O)cc1`: the negative logarithm of the EC50 (pEC50) with Human alphaherpesvirus 3 [1], with Human alphaherpesvirus 3 [2], in the series on Human betaherpesvirus 5 [3] and in the series with Human betaherpesvirus 5 [4] was less than 4.00 each time. Besides, the MCC in [5] was greater than 100 µM. The CC50 at 72 h in series [6] is greater than 100 µM. Also, the log partition coefficient (logP) in series [7] worked out at 0.13.
As to `O=c1[nH]c(=O)n([C@H]2C[C@H](O)[C@@H](CO)O2)cc1C#CC#Cc1ccc(OC(F)(F)F)cc1`, the pEC50 in the series with Human alphaherpesvirus 3 [8] was 5.97; in the series with Human alphaherpesvirus 3 [1], 6.05; in the series on Human alphaherpesvirus 3 [2], less than 5.40; in the series with Human betaherpesvirus 5 [3], less than 4.70; in the series on Human betaherpesvirus 5 [4], less than 4.70; in the series on Human alphaherpesvirus 1 [9] it was 4.84. Besides, the pEC50 in the series with Human alphaherpesvirus 2 is 5.00; in the series on Human alphaherpesvirus 1 [10], 4.84; with Vaccinia virus it was 4.70. Also, in [5], the MCC is 100 µM. Further, the 50% cytotoxic concentration (CC50) at 72 h in series [6] was found to be 55 µM. For the same molecule, the logP in series [7] worked out at 2.39.
Turning to `CCCCCCc1ccc(C#CC#Cc2cn([C@H]3C[C@H](O)[C@@H](CO)O3)c(=O)[nH]c2=O)cc1`, the negative logarithm of the EC50 (pEC50) in the series on Human alphaherpesvirus 3 [8] was 5.19; in the series with Human alphaherpesvirus 3 [1] it was 5.06; in the series on Human alphaherpesvirus 3 [2] it was 5.02; in the series with Human betaherpesvirus 5 [3], less than 4.70; in the series with Human betaherpesvirus 5 [4], less than 4.70. For the same molecule, the MCC in [5] stood at 100 µM. Moreover, in series [6], the cytotoxic concentration (CC50) at 72 h is 35 µM. Besides, the logP in series [7] amounted to 3.7.
As to `O=c1[nH]c(=O)n([C@H]2C[C@H](O)[C@@H](CO)O2)cc1C#CC#CC1CC1`, the negative-log EC50 (pEC50) in the series with Human alphaherpesvirus 3 [1], with Human alphaherpesvirus 3 [2], in the series on Human betaherpesvirus 5 [3] and in the series with Human betaherpesvirus 5 [4] was less than 4.00 each time. Besides, the MCC in series [5] was greater than 100 µM. The 50% cytotoxic concentration (CC50) at 72 h in series [6] was greater than 100 µM.
As for `CC(O)CC#CC#Cc1cn([C@H]2C[C@H](O)[C@@H](CO)O2)c(=O)[nH]c1=O` (stereo partly drawn), the pEC50 in the series on Human alphaherpesvirus 3 [8] was 4.90; in the series on Human alphaherpesvirus 3 [1] it was 4.70; with Human alphaherpesvirus 3 [2] it was less than 4.00; in the series on Human betaherpesvirus 5 [3] it was less than 4.00; in the series with Human betaherpesvirus 5 [4] it was less than 4.00. The MCC in series [5] is greater than 100 µM. The half-maximal cytotoxic concentration (CC50) at 72 h in series [6] stood at 9.5 µM.
With `O=c1[nH]c(=O)n([C@H]2C[C@H](O)[C@@H](CO)O2)cc1C#CC#Cc1ccccc1`, the pEC50 in the series on Human alphaherpesvirus 3 [8], in the series on Human alphaherpesvirus 3 [1], in the series on Human alphaherpesvirus 3 [2], in the series on Human betaherpesvirus 5 [3] and in the series on Human betaherpesvirus 5 [4] was less than 4.70 in each case. The MCC in series [5] was 100 µM. Moreover, in [6], the CC50 at 72 h was found to be 100 µM. This molecule gave a log partition coefficient (logP) in series [7] of 0.96.
`Nc1nc2c(ncn2COC(CO)CO)c(=O)[nH]1` [GANCICLOVIR]: the pEC50 was 5.12 in the series with Human betaherpesvirus 5 [3] and 5.15 in the series with Human betaherpesvirus 5 [4]. Also, the MCC in series [5] was greater than 350 µM. For the same molecule, the CC50 at 72 h in series [6] came out at 130 µM.
With `COc1cc(C#CC#Cc2cn([C@H]3C[C@H](O)[C@@H](CO)O3)c(=O)[nH]c2=O)cc(OC)c1`, the pEC50 in the series with Human alphaherpesvirus 3 [8] is 4.42; in the series on Human alphaherpesvirus 3 [1], 4.41; with Human alphaherpesvirus 3 [2], less than 4.00; in the series with Human betaherpesvirus 5 [3], less than 4.00; in the series on Human betaherpesvirus 5 [4], less than 4.00. Besides, the MCC in series [5] was greater than 100 µM. Besides, the CC50 at 72 h in series [6] was greater than 100 µM.
On to `Cc1cc(C#CC#Cc2cn([C@H]3C[C@H](O)[C@@H](CO)O3)c(=O)[nH]c2=O)ccc1F`, for which the pEC50 with Human alphaherpesvirus 3 [8] is 5.04; in the series on Human alphaherpesvirus 3 [1], 4.85; with Human alphaherpesvirus 3 [2], less than 4.70; with Human betaherpesvirus 5 [3] it was less than 4.70; in the series with Human betaherpesvirus 5 [4], less than 4.70. Also, the MCC in series [5] was 100 µM. Besides, in series [6], the CC50 at 72 h is 45 µM.
As for `CCCc1ccc(C#CC#Cc2cn([C@H]3C[C@H](O)[C@@H](CO)O3)c(=O)[nH]c2=O)cc1`, the negative logarithm of the EC50 (pEC50) was 5.56 in the series on Human alphaherpesvirus 3 [8]; 5.43 with Human alphaherpesvirus 3 [1]; 4.85 in the series on Human alphaherpesvirus 3 [2]; less than 4.70 with Human betaherpesvirus 5 [3]; less than 4.70 in the series with Human betaherpesvirus 5 [4]. In series [5], the MCC was 100 µM. In addition, the CC50 at 72 h in [6] stood at 52 µM. For the same molecule, the log partition coefficient (logP) in series [7] came out at 2.36.
For `O=c1[nH]c(=O)n([C@H]2C[C@H](O)[C@@H](CO)O2)cc1C#CC#Cc1ccccn1`, the pEC50 in the series on Human alphaherpesvirus 3 [8] is 5.69; in the series with Human alphaherpesvirus 3 [1], 5.29; with Human alphaherpesvirus 3 [2], 4.70; with Human betaherpesvirus 5 [3], 4.31; in the series on Human betaherpesvirus 5 [4], less than 5.40. Moreover, the MCC in series [5] was greater than 20 µM. Moreover, the CC50 at 72 h in [6] is 1.5 µM.
For `O=c1[nH]c(=O)n([C@H]2C[C@H](O)[C@@H](CO)O2)cc1C#CC#CCO`, the pEC50 is 5.20 in the series on Human alphaherpesvirus 3 [8]; 5.68 with Human alphaherpesvirus 3 [1]; less than 4.00 with Human alphaherpesvirus 3 [2]; less than 4.00 in the series with Human betaherpesvirus 5 [3]; less than 4.00 in the series on Human betaherpesvirus 5 [4]. In addition, the MCC in series [5] is greater than 100 µM. Also, the cytotoxic concentration (CC50) at 72 h in [6] is greater than 100 µM. For the same molecule, the logP in series [7] was -1.45.
For `Nc1nc2c(ncn2COCCO)c(=O)[nH]1` [ACYCLOVIR], the pEC50 is 5.66 with Human alphaherpesvirus 3 [8] and 4.04 in the series on Human alphaherpesvirus 3 [2]. Moreover, in series [5], the MCC is greater than 300 µM. The CC50 at 72 h in series [6] was 470 µM.
`O=c1[nH]c(=O)n([C@H]2C[C@H](O)[C@@H](CO)O2)cc1C#CC#CCC1CCCC1`: the pEC50 in the series with Human alphaherpesvirus 3 [8] is 4.47; with Human alphaherpesvirus 3 [1], 4.38; in the series with Human alphaherpesvirus 3 [2] it was less than 4.00; with Human betaherpesvirus 5 [3], less than 4.00; with Human betaherpesvirus 5 [4], less than 4.00. Also, in series [5], the MCC was greater than 100 µM. Further, the CC50 at 72 h in series [6] worked out at 89 µM. In addition, the log partition coefficient (logP) in series [7] turned out to be 1.43.
Take `Nc1cccc(C#CC#Cc2cn([C@H]3C[C@H](O)[C@@H](CO)O3)c(=O)[nH]c2=O)c1`: the pEC50 in the series on Human alphaherpesvirus 3 [1], with Human alphaherpesvirus 3 [2], with Human betaherpesvirus 5 [3] and with Human betaherpesvirus 5 [4] was less than 4.00 in each case. For the same molecule, the MCC in series [5] is greater than 100 µM. Besides, the CC50 at 72 h in series [6] was greater than 100 µM. Moreover, the logP in [7] worked out at 0.13.
With `O=c1[nH]c(=O)n([C@H]2C[C@H](O)[C@@H](CO)O2)cc1/C=C/Br` [BRIVUDINE], the negative-log EC50 (pEC50) is 8.12 with Human alphaherpesvirus 3 [8], 8.06 with Human alphaherpesvirus 3 [1] and 4.13 with Human alphaherpesvirus 3 [2]. Moreover, the MCC in [5] is greater than 150 µM. Also, the half-maximal cytotoxic concentration (CC50) at 72 h in [6] is greater than 100 µM.
